Source: PubChem
Only some compounds are listed: those with a hit (about 1.5% of all), similar ones and a draw of the others.
PDI turbidity: PDI (human) enzyme inhibition; PDI insulin aggregation turbidity, A650, 90 min; inhibition, % at 10 µM; 350,000 tested, 0.052% active; AID 588391;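 active means mean inhibition across replicates of 30% or more, whatever share of single replicates reach that level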
SIRT5 inh: inhibitors of human sirtuin-5 desuccinylase | Purified SirT5, succinyl-peptide AMC, trypsin-coupled fluorescence | inhibition, % at 15 µM | 330,000 tested, 1.1% active | AID 652115; in the data active means inhibition above about 15%
Target sequence (Q9NXA8 whole entry, looked up): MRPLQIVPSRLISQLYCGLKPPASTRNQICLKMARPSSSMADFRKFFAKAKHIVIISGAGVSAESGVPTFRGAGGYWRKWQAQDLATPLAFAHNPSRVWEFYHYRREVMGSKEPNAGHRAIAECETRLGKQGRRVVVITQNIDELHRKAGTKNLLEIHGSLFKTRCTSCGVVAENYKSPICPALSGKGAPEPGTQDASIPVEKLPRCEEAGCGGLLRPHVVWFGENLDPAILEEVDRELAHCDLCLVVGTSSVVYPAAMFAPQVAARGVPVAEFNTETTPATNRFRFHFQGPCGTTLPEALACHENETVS
S100A4 MyoIIA: blocks human S100A4 binding to myosin IIA peptide; P26447; S100A4/TAMRA-MyoIIA peptide fluorescence polarization; inhibition, % at 10.7 µM; 360,000 tested, 0.14% active; AID 652163;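 active means mean inhibition of at least 70% across replicates, with every replicate also reaching that level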
Target sequence (P26447 whole entry, looked up): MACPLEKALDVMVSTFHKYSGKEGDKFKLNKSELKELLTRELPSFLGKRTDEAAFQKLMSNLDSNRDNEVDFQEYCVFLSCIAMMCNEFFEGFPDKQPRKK
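Material: human S100A4 monomer with TAMRA-labelled myosin IIA peptide; buffer or medium: HEPES pH 7.2 with CaCl2, KCl, NaCl, DTT, Triton; compound dosing: one concentration per compound; schedule: 5 min incubation before reading; benchmarks: neutral control DMSO, positive control TFP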
GSIS activator: GLuc luminescence reporter in INS-1E cells, primary screen for activators of glucose-dependent secretion of insulin. 370,000 tested, 0.61% active. AID 743287. INS-1E GLuc reporter insulin secretion, 2-3 h. activation, % at 16.6 µM;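 active means lowest replicate activation of at least 40%, so every replicate reaches that level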;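 further: 0% = median of neutral control wells and 100% = median of IBMX positive control wells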
ERp5 inh: blocks human ERp5 reductase activity on insulin; ERp5 insulin aggregation, absorbance 650 nm, 90 min; inhibition, % at 9.99 µM; 350,000 tested, 0.05% active; AID 651711;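 active means mean replicate inhibition above about 25%, with every replicate also reaching it, limit read from the data, passing the limit was not always enough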
Starred values were filed as active, the others as inactive; x = no result given.

SMILES	PDI turbidity	SIRT5 inh	S100A4 MyoIIA	GSIS activator	ERp5 inh
CN(C)c1ccc(C=NNc2ccccn2)c(Cl)c1	7.6	16.6*	-0.2	6.9	-0.6
O=C(CC1CC1)N1CC2(C1)[C@@H](c1ccccc1)[C@@H](CO)N2Cc1cccc(F)c1	x	18.8*	0.3	-5.1	5.1
CC(Oc1ccccc1Cl)C(=O)Nc1ccc(S(=O)(=O)Nc2nccs2)cc1 (stereo not drawn)	0.7	6.3	-18.7	86.9*	7.7
CCC(=O)N1CCN(c2nnc(-c3ccccc3)c3ccccc23)CC1	0.5	-2.1	-3.8	23.7	4.3
CN1c2ccc(-c3cccc(C#N)c3)cc2[C@H]2[C@H](CCN2S(=O)(=O)c2ccccc2F)[C@H]1CO	x	-18.8	122.7*	-17.2	0.9
COc1ccc(Cl)cc1-c1cc(C(=O)N[C@H](C)c2ccccc2)[nH]n1	3.9	-3.7	141.5*	-13.3	4.8
CN(C)C(=O)c1cccc(-c2ccc([C@@H]3[C@H](CO)N4C(=O)CN(C(=O)C5CC5)C[C@@H]34)cc2)c1	x	19.1*	-7.3	11.5	0.5
C[C@@H]1CN([C@@H](C)CO)S(=O)(=O)c2ccc(C#Cc3ccncc3)cc2O[C@H]1CN(C)S(=O)(=O)c1ccc(F)cc1	x	2.4	-0.7	-16.1	-3.3
Oc1ccc(-c2n[nH]c(C(F)(F)F)c2-c2ccccc2)c(O)c1	-5.7	44.0*	-6.6	-6.0	-2.0
C[C@@H]1CN([C@@H](C)CO)C(=O)c2c(c3ccccc3n2C)-c2ccccc2CO[C@@H]1CN(C)C(=O)Nc1ccccc1	x	2.7	63.4	-28.1	-4.8
O=C(Nc1ccc(N2CCCC2)c(Cl)c1)c1cccs1	-7.6	67.1*	-0.9	5.1	1.9
CC(C)NC(=O)N[C@@H]1CC[C@H](CCNC(=O)C2CCCC2)O[C@H]1CO	x	x	3.1	3.3	3.1
Cc1ccc(N=N/C(=C\O)C(=O)c2ccc(Cl)cc2)cc1	-2.4	21.7*	4.3	18.5	2.9
CO[C@@H]1CN(C)C(=O)c2ccc(NC(=O)C3CCCCC3)cc2OC[C@@H](C)N(Cc2nccs2)C[C@H]1C	x	2.6	-14.4	-21.4	2.2
Cc1cccc(S(=O)(=O)N2C[C@@H]3[C@H](c4ccccc42)[C@H](CO)N3C(=O)C2CC2)c1	x	1.4	12.0	3.9	2.1
COc1ccc(NC(=O)N(C)C[C@@H]2OCCCC[C@H](C)Oc3ccc(NS(=O)(=O)c4ccc(F)cc4)cc3C(=O)N([C@H](C)CO)C[C@H]2C)cc1	x	11.9	11.2	-29.3	1.8
O=C(Nc1cc(F)ccc1F)N[C@H]1CC[C@H](CCn2cc(C3CC3)nn2)O[C@H]1CO	x	-0.6	6.8	-1.7	2.0
COc1cc(/C=C(/C#N)C(=O)Nc2cc(C(F)(F)F)ccc2Cl)ccc1OCC(=O)Nc1cccc(C(F)(F)F)c1	-6.4	16.2*	-2.7	x	0.5
CC(C)c1ccc(C(CC(=O)c2ccc(Cl)cc2)C(=O)O)cc1 (stereo not drawn)	-15.2	x	x	16.6	x
O=C(O)c1cccc(S(=O)(=O)NCc2cccs2)c1	-7.9	x	x	x	x
C[C@H]1CN([C@@H](C)CO)C(=O)c2c(c3ccccc3n2C)-c2ccccc2CO[C@H]1CN(C)C(=O)Nc1ccccc1	x	13.0	23.0	-12.7	-10.6
Cc1cccc(Cl)c1NC(=O)NCCCN1CCCCC1C (stereo not drawn)	x	23.1*	1.3	-5.2	4.1
Cn1cnc(S(=O)(=O)N[C@@H]2CC[C@@H](CC(=O)Nc3ccccc3)O[C@@H]2CO)c1	x	-3.5	-0.6	14.5	-3.7
Cc1ccc(NC(=O)CN(C(=O)N2CCN(C)CC2)S(=O)(=O)c2ccc(C)cc2)cc1	-4.3	-7.2	-1.1	44.6*	4.2
Cc1noc(C)c1NC(=O)Nc1ccc2c(c1)CC(=O)N([C@@H](C)CO)C[C@@H](C)[C@H](CN(C)Cc1ccc(C(=O)O)cc1)O2	x	-3.1	8.9	17.7	-5.7
SMILES	PDI turbidity	SIRT5 inh	S100A4 MyoIIA	GSIS activator	ERp5 inh
O=C1NN(c2ccc(Cl)cc2)C(=O)/C1=C\c1ccc(-c2cccc(C(=O)O)c2)o1	-1.9	27.7*	-9.2	-0.5	-0.9
C[C@@H]1O[C@@H](Oc2c(-c3cc(O)c(O)c(O)c3)oc3cc(O)cc(O)c3c2=O)[C@H](O)[C@H](O)[C@H]1O	47.4*	-0.1	-2.5	-3.8	11.5
COc1ccc(/C=N/OCC(=O)N=Nc2c(O)[nH]c3ccc(Br)cc23)cc1	0.4	-2.1	-0.3	-3.4	-0.4
C[C@@H]1CN([C@@H](C)CO)C(=O)c2cc(NC(=O)Cn3cnnn3)ccc2O[C@@H]1CN(C)CC1CCCCC1	x	-3.5	2.7	15.1	6.5
Nc1c(-c2ccccc2)nc2ncccn12	x	-0.4	-12.2	48.7*	4.7
COc1ccc(-c2nc(CS(=O)CC(=O)NC(C)CCc3ccccc3)c(C)o2)cc1OC (stereo not drawn)	8.0	-0.3	2.1	49.3*	-3.0
CCNC(=O)C[C@H]1CC[C@H]2[C@H](COc3ccc(NC(=O)c4ccc(C(F)(F)F)cc4)cc3C(=O)N2C)O1	x	-2.6	-9.7	1.6	-6.5
C=C1C(=O)C23C(O)C1CCC2C12CCCC(C)(COC(C)=O)C1C(O)C3(O)OC2 (stereo not drawn)	-3.9	-7.8	0.9	162.0*	5.2
Cc1ccc(S(=O)(=O)Nc2ccc3c(c2)C(=O)N([C@@H](C)CO)C[C@H](C)[C@H](CN(C)S(=O)(=O)c2ccccc2)OCCCC[C@H](C)O3)cc1	x	9.5	-18.1	6.7	-0.6
Nc1[nH]c(N=NC(=O)c2ccc(F)cc2)c2ccccc12	-10.4	-0.1	3.4	16.5	24.8
Cc1cccc(CNC(=O)Cn2ccc3cc(S(=O)(=O)N4CCCC4)ccc32)c1	7.2	15.7*	-2.6	-0.7	1.8
O=C(OCc1ccccc1)N1CCC2CC1c1cc(Cl)ccc12 (stereo not drawn)	-3.0	3.3	3.3	-8.2	14.4
C[C@H]1CN([C@@H](C)CO)S(=O)(=O)c2ccc(C#Cc3ccc(F)cc3)cc2O[C@@H]1CN(C)S(=O)(=O)c1ccc(F)cc1	x	23.7*	-0.5	-8.4	1.0
C[C@@H]1CN([C@H](C)CO)C(=O)c2cccc(NS(=O)(=O)c3ccc(Cl)cc3)c2O[C@H]1CN(C)C(=O)Nc1cccc2ccccc12	x	-1.5	9.0	-21.7	4.9
Cc1cnc(C(=O)OC(C)C(=O)NCc2ccccc2)cn1 (stereo not drawn)	-2.5	-2.7	-1.3	59.1*	13.7
Cc1ccccc1NC(=O)CN1C(=O)S/C(=C/c2cccnc2)C1=O	-0.7	0.0	10.2	40.0*	5.1
C[C@@H]1CN([C@@H](C)CO)C(=O)Cc2cc(NC(=O)Nc3ccc(C(F)(F)F)cc3)ccc2O[C@@H]1CN(C)C(=O)Nc1ccc2c(c1)OCO2	x	x	x	3.8	x
CC(=O)OCC(C)n1[nH]c2ccccc2c1=O (stereo not drawn)	x	39.6*	0.8	-1.5	5.6
C[C@H](CO)N1C[C@H](C)[C@H](CN(C)Cc2cccc(F)c2)Oc2ncc(C#C[C@@H](C)O)cc2C1=O	x	24.1*	-1.6	8.6	-4.7
C[C@@H](NC(=O)C[C@@H]1CC[C@@H]2[C@@H](COc3ccc(NS(=O)(=O)c4ccc(Cl)cc4)cc3C(=O)N2C)O1)c1ccccc1	x	-0.9	-38.4	-15.5	0.0
